We go through five compounds from ChEMBL document CHEMBL2163238, “Design, synthesis, and biological evaluation of N-alkylated deoxynojirimycin (DNJ) derivatives for the treatment of dengue virus infection” (J Med Chem, 2012).

Converted amounts (≈) assume the structure as drawn. The source made the active and inactive calls. No cut-off for these calls is given here.

The test system of one data set is MDBK. The experiment in a line: Competitive inhibition of endoplasmic reticulum-resident alpha-glucosidase in MDBK cells infected with 1 MOI BVDV assessed as decrease in viral E2 protein mobility at 0.8 to 100 uM after 24 hrs by Western blotting. The data set is classed as cell-based. The note with it: Bos taurus. The method in brief:
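MDBK cells infected with BVDV at MOI 1 for 1 h, then compounds at 0.8, 4.0, 20 and 100 μM. Cells lysed in Laemmli buffer, run on 12% polyacrylamide gel and transferred to nitrocellulose. BVDV E2 mobility probed with monoclonal WB166 and β-actin detected in parallel. IR-dye secondary antibody, Odyssey imaging.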

For a further data set, the system named is Dengue virus. The experiment in a line: Antiviral activity against 0.01 MOI DENV infected in human Huh7.5 cells assessed as reduction in viral […] protein level at 0.1 to 100 uM after 2 days by Western blotting. As to conditions: Huh-7. It counts as functional, organism-based. On the technique in general: Immunoblotting shows a protein as a band on a membrane.

Data set [1] is described as follows: Metabolic stability in mouse liver microsomes at 60 mins. It counts as ADME, Microsome. As to conditions: read-out: Stability. For orientation: Liver microsomes are a subcellular fraction often used to study metabolism.
A short description of data set [2]: Metabolic stability in rat liver microsomes at 60 mins. The data set is classed as ADME, Microsome. As to conditions: read-out: Stability.
Data set [3] is described as follows: Metabolic stability in human liver microsomes at 60 mins. The data set is classed as ADME, Microsome. As to conditions: read-out: Stability.
Data set [4] is described as follows: Cytotoxicity against BHK cells assessed as cell viability by MTT assay. The data set is classed as cell-based, Mesocricetus auratus. The note with it: hamster. (In general: Formazan colour is commonly taken as a measure of viable cells.)
In a further data set the test system is dengue virus type 2. Description: Antiviral activity against 0.01 MOI DENV-2 NGC infected in BHK cells assessed as reduction in viral titer after 48 hrs. The data set is classed as functional, organism-based. The method in brief:
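BHK cells infected with DENV-2 New Guinea C at MOI 0.01 for 1 h. Inoculum removed, then compounds at 0.1–100 μM for 48 h at 37 °C. Supernatants titrated on Vero monolayers as 10-fold dilutions under 0.5% methylcellulose for 3–5 days. Foci detected by 4G2 immunostaining or crystal violet plaques. EC50 from dose–response curves, mean of 3 independent experiments.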

Data set [5] in a line: Cytotoxicity against MDBK cells assessed as cell viability by MTT assay. The data set is classed as cell-based, Bos taurus. The note with it: cattle.
Data set [6] can be described thus: Antiviral activity against 1 MOI BVDV NADL infected in MDBK cells assessed as reduction in viral titer after 22 hrs. The data set is classed as functional, cell-based, Bovine viral diarrhea virus 1-NADL. As to conditions: Bovine viral diarrhea virus isolates and strains, MDBK, 22 h. The method in brief: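 MDBK cells (2×10^5) infected 24 h after seeding with BVDV NADL at MOI 1, with 1 h adsorption at 37 °C. Washed, then compounds at 0.1–100 μM. Media harvested 22 h post-infection and plaque-titrated on MDBK under 1% methylcellulose for 3 days. Plaques counted directly or after neutral red staining. EC50 from dose–response curves, mean of 3 independent experiments.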

In data set [7] the target is T1, CYP3A4 (Homo sapiens, UniProt P08684). Description: (§1) Inhibition of human CYP3A4 using testosterone as substrate at 10 uM. The note with it: probe testosterone. The data set is classed as ADME. The method in brief: (§2)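 Inhibition of CYP isoforms with compound at 10 μM, reported as % inhibition. CYP3A4 run with midazolam or testosterone as substrate.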
Another data set addresses CYP2D6 (Homo sapiens, UniProt P10635). Description: Inhibition of human CYP2D6 at 10 uM. The data set is classed as ADME. The method in brief:
(§3)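 Inhibition of CYP isoforms by compounds tested at 10 μM, given as percent inhibition; contract in vitro ADME panel.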

Data set [8] has as its target T1, CYP3A4. The experiment in a line: Inhibition of human CYP3A4 using midazolam as substrate at 10 uM. The data set is classed as ADME. As to conditions: probe midazolam. The method in brief: as §2
The next data set deals with CYP2C19 (Homo sapiens, UniProt P33261). The experiment in a line: Inhibition of human CYP2C19 at 10 uM. The data set is classed as ADME. The method in brief: as §2
The next data set concerns the target CYP2C9 (Homo sapiens, UniProt P11712). Description: Inhibition of human CYP2C9 at 10 uM. The data set is classed as ADME. The method in brief:
as §3

The next data set addresses T2, CYP1A2 (Homo sapiens, UniProt P05177).
T2 sequence (P05177 whole entry): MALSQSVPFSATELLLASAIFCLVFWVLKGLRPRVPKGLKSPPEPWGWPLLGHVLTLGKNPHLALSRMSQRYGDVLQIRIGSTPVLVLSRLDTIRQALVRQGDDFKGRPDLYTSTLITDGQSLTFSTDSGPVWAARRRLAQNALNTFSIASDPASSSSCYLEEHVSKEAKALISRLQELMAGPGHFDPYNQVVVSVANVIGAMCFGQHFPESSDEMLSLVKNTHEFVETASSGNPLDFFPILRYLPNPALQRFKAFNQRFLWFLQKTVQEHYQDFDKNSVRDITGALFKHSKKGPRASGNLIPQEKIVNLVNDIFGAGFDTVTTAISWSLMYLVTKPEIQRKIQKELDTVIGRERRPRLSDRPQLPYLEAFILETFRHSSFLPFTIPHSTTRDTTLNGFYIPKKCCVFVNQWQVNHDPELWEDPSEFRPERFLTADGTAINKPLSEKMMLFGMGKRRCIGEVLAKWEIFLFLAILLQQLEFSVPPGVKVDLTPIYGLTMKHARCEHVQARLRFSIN
The experiment in a line: Inhibition of human CYP1A2 at 10 uM. It counts as ADME. The method in brief:
as §2

A short description of data set [9]: Plasma protein binding in mouse plasma. The note with it: read-out: PPB (converted). The data set is classed as ADME, cell-free. The method in brief:
(§4)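 Binding of compound to human, rat or mouse plasma protein, reported as % bound.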

Data set [10] in a line: Plasma protein binding in rat plasma. The data set is classed as ADME, cell-free. As to conditions: read-out: PPB (converted). The method in brief:
as §4

Data set [11] is described as follows: Plasma protein binding in human plasma. The data set is classed as ADME, cell-free. The note with it: read-out: PPB (converted). The method in brief:
as §4

Data set [12] can be described thus: Aqueous solubility in PBS at pH 7.4. The data set is classed as physicochemical. The note with it: buffer.
Data set [13] in a line: Aqueous solubility in PBS at pH 4. As to conditions: buffer. The data set is classed as physicochemical.
Data set [14] can be described thus: Cytotoxicity against human Huh7.5 cells assessed as cell viability by DRAQ5 and Sapphire 700 staining. As to conditions: huh-7.
A short description of data set [15]: Selectivity index, ratio of CC50 for BHK cells to EC50 for DENV-2 NGC infected in BHK cells. The method in brief:
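BHK cells infected with DENV-2 New Guinea C at MOI 0.01 for 1 h, then compounds at 0.1–100 μM for 48 h at 37 °C. Supernatant titrated on Vero cells under 0.5% methylcellulose, 3–5 days; foci by 4G2 immunostaining or crystal violet plaques. EC50 from yield curves; MTT CC50 in uninfected BHK; SI = CC50/EC50.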

Data set [16] in a line: Selectivity index, ratio of CC50 for MDBK cells to EC50 for BVDV NADL infected in MDBK cells. The method in brief: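 MDBK cells infected with BVDV NADL at MOI 1, 1 h at 37 °C, washed, then compounds at 0.1–100 μM. Media harvested at 22 h, plaque-titrated on MDBK under 1% methylcellulose for 3 days, neutral red or direct count. EC50 from yield curves; MTT CC50 in uninfected MDBK; SI = CC50/EC50.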

Data set [17] can be described thus: Oral bioavailability in Sprague-Dawley rat at 25 mg/kg. It counts as ADME, organism-based. As to conditions: in vivo.
The next data set addresses Cytochrome P450 3A4 (Homo sapiens, UniProt P08684). The description is as §1. The data set is classed as ADME. As to conditions: 10 µM. The method in brief:
as §2

Chain of CYP2C19 (P33261 whole entry): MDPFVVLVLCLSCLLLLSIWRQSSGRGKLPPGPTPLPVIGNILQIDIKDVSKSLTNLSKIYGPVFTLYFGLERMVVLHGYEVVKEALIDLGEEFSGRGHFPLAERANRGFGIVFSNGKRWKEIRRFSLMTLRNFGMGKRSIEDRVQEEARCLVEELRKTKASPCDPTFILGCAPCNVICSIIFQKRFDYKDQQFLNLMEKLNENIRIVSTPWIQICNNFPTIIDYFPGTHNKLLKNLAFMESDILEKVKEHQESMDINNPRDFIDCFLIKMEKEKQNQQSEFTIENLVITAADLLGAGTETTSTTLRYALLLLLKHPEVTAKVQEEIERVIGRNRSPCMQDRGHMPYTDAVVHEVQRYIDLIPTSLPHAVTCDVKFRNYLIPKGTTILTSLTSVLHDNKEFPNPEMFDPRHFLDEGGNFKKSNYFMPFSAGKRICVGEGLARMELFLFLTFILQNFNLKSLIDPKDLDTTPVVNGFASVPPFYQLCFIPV
Chain of CYP2C9 (P11712 whole entry): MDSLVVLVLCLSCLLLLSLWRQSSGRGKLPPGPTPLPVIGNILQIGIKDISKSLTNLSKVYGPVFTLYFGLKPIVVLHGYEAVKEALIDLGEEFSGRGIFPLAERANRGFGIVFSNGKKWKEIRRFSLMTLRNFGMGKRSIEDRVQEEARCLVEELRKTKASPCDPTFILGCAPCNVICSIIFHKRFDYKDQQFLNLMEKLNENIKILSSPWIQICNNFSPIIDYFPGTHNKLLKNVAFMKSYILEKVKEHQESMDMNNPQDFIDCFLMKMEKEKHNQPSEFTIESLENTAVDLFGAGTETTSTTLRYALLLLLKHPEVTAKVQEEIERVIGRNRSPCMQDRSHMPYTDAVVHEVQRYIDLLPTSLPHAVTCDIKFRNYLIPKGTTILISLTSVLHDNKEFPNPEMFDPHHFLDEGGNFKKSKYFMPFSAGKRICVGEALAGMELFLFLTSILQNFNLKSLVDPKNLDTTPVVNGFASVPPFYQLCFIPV
T1 sequence (P08684 whole entry, canonical isoform): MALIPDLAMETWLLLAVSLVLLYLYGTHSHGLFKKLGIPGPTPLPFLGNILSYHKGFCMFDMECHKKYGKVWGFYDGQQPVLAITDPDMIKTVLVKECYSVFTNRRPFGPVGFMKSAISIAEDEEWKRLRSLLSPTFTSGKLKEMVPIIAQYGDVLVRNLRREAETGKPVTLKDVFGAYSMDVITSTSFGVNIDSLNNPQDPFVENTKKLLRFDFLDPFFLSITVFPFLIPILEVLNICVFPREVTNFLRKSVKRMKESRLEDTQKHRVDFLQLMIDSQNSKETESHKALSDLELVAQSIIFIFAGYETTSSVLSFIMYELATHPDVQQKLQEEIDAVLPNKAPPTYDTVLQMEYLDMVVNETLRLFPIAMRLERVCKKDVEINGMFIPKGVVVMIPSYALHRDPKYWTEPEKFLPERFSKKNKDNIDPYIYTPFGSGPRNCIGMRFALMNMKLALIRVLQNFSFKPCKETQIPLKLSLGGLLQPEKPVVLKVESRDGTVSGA
Chain of CYP2D6 (P10635 whole entry, canonical isoform): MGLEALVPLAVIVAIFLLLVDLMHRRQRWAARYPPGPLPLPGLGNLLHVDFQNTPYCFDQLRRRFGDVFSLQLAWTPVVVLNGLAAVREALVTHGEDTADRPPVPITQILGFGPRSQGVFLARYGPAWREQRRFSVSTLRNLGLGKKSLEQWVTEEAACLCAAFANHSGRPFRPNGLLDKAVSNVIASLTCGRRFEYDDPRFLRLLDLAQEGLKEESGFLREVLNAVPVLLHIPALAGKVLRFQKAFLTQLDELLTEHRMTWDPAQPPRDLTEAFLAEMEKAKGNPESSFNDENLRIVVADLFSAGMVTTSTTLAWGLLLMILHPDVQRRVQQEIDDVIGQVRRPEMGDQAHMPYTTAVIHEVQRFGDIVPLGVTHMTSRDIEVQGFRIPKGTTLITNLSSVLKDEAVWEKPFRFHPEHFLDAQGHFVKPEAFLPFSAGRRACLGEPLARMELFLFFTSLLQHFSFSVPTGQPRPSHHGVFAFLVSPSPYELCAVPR
Chain of Cytochrome P450 3A4 (P08684 whole entry): as the sequence (P08684 whole entry, canonical isoform) above

For `CCCOc1cccc(CCCN2C[C@H](O)[C@@H](O)[C@H](O)[C@H]2CO)c1`, the inhibition (as a rule, the change of the read-out against control, counted positive when it falls) in the data set on MDBK was “Active”. Besides, the result with Dengue virus was Active. The remaining at 1 h in data set [1] stood at 87%; in data set [2], 97%; in [3], 99%. Besides, the CC50 in [4] and in data set [5] was above 500 µM each time. The Activity result is “Dose-dependent effect” in the data set on dengue virus type 2 and “Non-toxic” in data set [14]. The EC50 – broadly, the concentration needed to bring the measured effect to its halfway point – stood at 300 nM in the data set with dengue virus type 2 and 1200 nM in data set [6]. In addition, the inhibition at 10 µM against CYP3A4 [7] came out at 0.7%; against CYP2D6 it was 11%; at CYP3A4 [8], 8.6%; at CYP2C19, 2.8%; against CYP2C9 it was 10.5%; at CYP1A2 it was 15.9%. The fraction unbound is 0.4 in data set [9], 0.43 in data set [10] and 0.32 in data set [11]. The solubility (in general, the dissolved amount per volume that the medium holds) in data set [12] is 288 µM (≈ 97.8 µg/mL); in data set [13], 281 µM (≈ 95.4 µg/mL).

Regarding `OC[C@@H]1[C@@H](O)[C@H](O)[C@@H](O)CN1CCCCCCOC1CCCCC1`, the inhibition entry in the data set on MDBK was “Active”. The “Ratio CC50/EC50” value is given as above 312 in [15] and 1200 in data set [16]. Further, the CC50 (as a rule, the concentration that lowers cell viability or growth by half) in data set [4] is above 500 µM; in data set [5] it was 480 µM. Moreover, the EC50 in the data set on dengue virus type 2 stood at 1600 nM; in data set [6], 400 nM.

For the compound `CCC(O)(CC)CCCCCCN1C[C@H](O)[C@@H](O)[C@H](O)[C@H]1CO`, in the data set on MDBK, the inhibition result was “Active”. In addition, the bioavailability – broadly, the share of a dose that reaches the circulation, judged against a reference dose that is usually intravenous – in [17] amounted to 56%. For the same compound, in the data set with Dengue virus, the result was Active. The remaining at 1 h in data set [1] stood at 104%; in data set [2], 98%; in [3] it was 99%. The CC50 in data set [4] and in [5] was above 500 µM each time. The Activity result with dengue virus type 2 is “Dose-dependent effect”; in data set [14], “Non-toxic”. In addition, the EC50 was 6500 nM in the data set with dengue virus type 2 and 6200 nM in data set [6]. In addition, the inhibition at 10 µM against CYP3A4 [7] stood at 20.5%; against CYP2D6 it was 1.2%; against CYP3A4 [8] it was 21%; against CYP2C19 it was 37%; at CYP2C9, 9.6%; on CYP1A2 it was 7.9%. For the same compound, the fraction unbound in [9] is 0.6; in data set [10], 0.7; in [11], 0.67. Moreover, the solubility in [12] and in [13] was 315 µM (≈ 105 µg/mL) throughout.

As for `OC[C@@H]1[C@@H](O)[C@H](O)[C@@H](O)CN1CCCCCCOCc1ccccc1`, in the data set on Dengue virus, the outcome was Active. Moreover, the remaining at 1 h came out at 97% in data set [1], 91% in [2] and 104% in [3]. Moreover, the CC50 in data set [4] and in [5] was above 500 µM each time. For the same compound, the Activity result in the data set with dengue virus type 2 was “Dose-dependent effect”; in [14] it was “Non-toxic”. For the same compound, the EC50 worked out at 400 nM in the data set with dengue virus type 2 and 1500 nM in data set [6]. In addition, on Cytochrome P450 3A4, the “inhibition (INH)” value turned out to be 3.3%. Besides, the inhibition at 10 µM against CYP2D6 was 9.1%; against CYP3A4 [8], 6.6%; on CYP2C19, 14.2%; on CYP2C9 it was 10.7%; on CYP1A2, 17.3%. In addition, the fraction unbound was 0.47 in data set [9], 0.51 in data set [10] and 0.48 in data set [11]. The solubility was 288 µM (≈ 102 µg/mL) in [12] and 282 µM (≈ 99.7 µg/mL) in data set [13].

Take `OC[C@@H]1[C@@H](O)[C@H](O)[C@@H](O)CN1CCCCCCOC1CCCCCC1`: the outcome with Dengue virus was Active. For the same compound, the remaining at 1 h in data set [1] stood at 92%; in data set [2], 90%; in data set [3], 89%. The CC50 in data set [4] and in data set [5] was above 500 µM each time. Moreover, the Activity entry in the data set with dengue virus type 2 is “Dose-dependent effect”; in [14], “Non-toxic”. Also, the figures for the EC50 (in the data set on dengue virus type 2; in data set [6]) were 500 nM and 1400 nM, respectively. Moreover, on Cytochrome P450 3A4, the “inhibition (INH)” value was 3.1%. Besides, the inhibition at 10 µM at CYP2D6 is 2.5%; on CYP3A4 [8], 21.2%; at CYP2C19, -4.9%; on CYP2C9 it was 5%; at CYP1A2 it was 9%. In addition, the fraction unbound in [9] was 0.15; in [10], 0.35; in data set [11], 0.29. The solubility in [12] is 295 µM (≈ 106 µg/mL); in data set [13] it was 286 µM (≈ 103 µg/mL).
